Screening results: PubChem, several laboratories
Only some compounds are listed: those with a hit (about 3.5% of all), similar ones and a draw of the others.
RAM inhibit – yeast RAM network inhibition. S. cerevisiae dse1pr::URA3 reporter, 5-FOA growth OD615, 2 d; analog-sensitive cbk1-as2 kinase mutant strain. inhibition, % at 50 µM. hit rate 1.8% among 190,000. AID 868;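 active means inhibition above a set limit, 3 SD over mean compound inhibition, cut at about 8.4% in these data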;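 further: 0% = DMSO-only wells with no growth and 100% = 10 µM 1-NA-PP1 full growth; inhibition rescues growth on 5-FOA so higher OD means more RAM inhibition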
b-catenin transl – alters nuclear translocation of beta-catenin in HeLa cells. immunofluorescence imaging. nuclear translocation activity, % at 5 µM. hit rate 0.3% among 190,000;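 active means nuclear translocation activity above 50% at 5 µM, with a well cell count of 50 or more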;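 further: per-cell ratio of nuclear to cytoplasmic median beta-catenin stain intensity; plate controls were DMSO negative control for no effect and GSK-3 inhibitor IX positive control for full effect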
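System: Human HeLa cells, endogenous beta-catenin | Compound dosing: 5 µM primary, 0.02–20 µM confirmation | Timing: 24 h compound exposure at 37°C, 5% CO2 | Measured by: Fluorescence imaging of beta-catenin antibody stain plus DAPI | Read-out basis: % activation of per-cell nuclear versus cytoplasmic median beta-catenin signal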
BB579 growth dn – chemicals that inhibit yeast BB579 growth in restrictive medium (lifespan-shortening candidates); inhibition, % at 10 µM; AID 804; S. cerevisiae BB579 growth, OD615, 48 h; hit rate 0.51% among 140,000;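 active means inhibition above a set limit, 3 SD over the mean compound inhibition, cut at about 44% in these data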
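Test system: Saccharomyces cerevisiae DeaD strain BB579, replicative lifespan model yeast | Buffer or medium: Restrictive CSMM-D medium | Doses: One dose, 10 µM compound with 0.25% DMSO | Incubation: 48 h exposure, 30 °C | Detection: Culture absorbance at 615 nm | Control set: Amphotericin B at 10 µg/mL as positive control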
Yeast life ext – yeast lifespan extension; S. cerevisiae growth with nicotinamide, OD615; deaD strain in restrictive glucose medium; inhibition of the nicotinamide effect, % at 10 µM; hit rate 0.68% among 130,000;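 active means inhibition above a set limit, placed 3 SD over the median of all compounds, cut at about 26% in these data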;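 further: 0% = nicotinamide-treated wells and 100% = cells grown without nicotinamide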
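Assay system: DeaD-strain S. cerevisiae. Medium: CSMM-D glucose medium, restrictive. Reagent: nicotinamide, 1.5 mM, co-present with compound. Compound: 10 µM single point, 0.25% DMSO. Schedule: culture preincubation 4 h, compound exposure 48 h, both 30 °C. Detection: absorbance at 615 nm.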
MT stabilize HCS – microtubule stabilizers in HeLa cells | HeLa tubulin immunostaining HCS, 24 h; share of cells brighter than vehicle mean+2SD | % tubulin-high responders, % at 10 µM | hit rate 0.83% among 200,000 | AID 2205;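 active means plate Z-score above 3 for both tubulin-high and condensed-nucleus cell shares, with cell loss under 80%, at 10 µM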;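 further: anti alpha tubulin signal scored within the nucleus-defined area of each cell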
HMGR II inh – blocks class II HMG-CoA reductase of Enterococcus faecalis; AID 1066; hit rate 0.41% among 190,000; purified E. faecalis HMGR, NADPH absorbance 340 nm kinetic; inhibition, % at 10 µM;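 active means inhibition above a set limit, the median over all tested compounds plus 3 SD, cut at about 9.5% in these data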;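 further: enzyme runs in reverse so mevalonate oxidation gives rising NADPH absorbance; 0% = complete reaction with DMSO and 100% = background rate lacking mevalonate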
The depositor's hits bear a star; nt = no result shown.

SMILES	RAM inhibit	b-catenin transl	BB579 growth dn	Yeast life ext	MT stabilize HCS	HMGR II inh
O=C(NCC1CCCO1)c1c(O)c2ccccc2[nH]c1=O (stereo not drawn)	2	-3	-18	57*	1	-3
Cc1ccc(S(=O)(=O)N(C)CCCC(=O)NC(C)(C)C)cc1	0	0	nt	nt	3	12*
CCOC(=O)c1ccc(N2CCOCC2)c(NC(=O)c2c(-c3ccccc3)noc2C)c1	nt	125*	nt	nt	nt	nt
COc1ccccc1NC(=O)Cn1cc(C(=O)c2ccco2)c2ccccc21	1	2	nt	nt	3	-12
O=S(=O)(Nc1ccc(-c2csc(-c3ccccc3)n2)cc1)c1ccc(F)cc1	6	4	69*	-23	3	-3
Cc1ccc(NC(=S)N2CCCC(O)C2)cc1 (stereo not drawn)	3	-1	nt	nt	6	-2
COc1cccc(-c2cc(=O)c3cc(NC(C)=O)ccc3[nH]2)c1	1	nt	-42	7	30*	-5
O=C(CCSc1nnc2scc(-c3ccccc3)n12)NCc1ccc2c(c1)OCO2	10*	nt	-46	-1	2	-1
Cc1cc(Br)ccc1NC(=O)c1ccccc1-c1ccccc1	4	-1	35	-9	6	-4
CCOC(=O)c1c(C)oc2c1c(C=NCc1ccccn1)c(O)c1ccccc12	3	2	-59	31*	5	0
O=C(N/N=C/c1ccc(O)cc1)c1ccc(COc2cc(Cl)ccc2Cl)o1	1	11	-3	-20	5	12*
Cc1ccc(CNC(=O)C(CCC(N)=O)NC(=O)OCc2ccccc2)cc1 (stereo not drawn)	0	-3	-6	2	3	-2
Cc1ccccc1Cc1c(C)nc2nc(SCC(=O)NCc3ccco3)nn2c1C	2	5	-46	-15	7	-4
O=C1CC(c2ccccc2)CC(=O)C1Sc1ccc(Cl)cc1 (stereo not drawn)	2	-1	-3	40*	3	-5
CCn1ncc(C2=NOC(C(=O)NCc3ccc(Cl)cc3)C2)c1C (stereo not drawn)	1	278*	-7	-7	13	-8
O=C(N/N=C/c1cc([N+](=O)[O-])ccc1O)NC12CC3CC(CC(C3)C1)C2	0	-1	-32	-1	4	1
Cc1ccccc1Nc1c(F)c(F)c(F)c(F)c1C(=O)O	1	-1	nt	nt	3	0
CCc1cc(C(=O)N2CCCC(C(=O)c3cccc4ccccc34)C2)n(C)n1 (stereo not drawn)	1	2	nt	nt	3	-2
Cc1ccc(OCC(=O)O/N=C(\N)Cc2ccc([N+](=O)[O-])cc2)cc1C	nt	1	nt	nt	nt	nt
CCN(C(=O)CSc1ncnc2sc(C)c(C)c12)C1CCS(=O)(=O)C1 (stereo not drawn)	1	-2	nt	nt	2	0
C=CCN1C(=O)S/C(=C\c2ccc(N3CCOCC3)cc2C)C1=O	8.6*	-3	-25	-5	2	-7
Cc1ccc(S(=O)(=O)N2CCOCC2)cc1NC(=O)CNCC1CCCCC1	1	-4	nt	nt	2	-3
CCCCC(=NCCc1c(C)[nH]c2ccc(OC)cc12)C1=C(O)CC(c2ccccc2)CC1=O (stereo not drawn)	5	17	nt	nt	17*	5
O=C(NCCCN1CCOCC1)/C(=C/c1cccnc1)NC(=O)c1ccccc1	2	0	nt	nt	2	0
Cc1cc(C)c(NC(=S)N(C)C)c(C)c1	nt	1	nt	nt	nt	nt
CC(C)=C(C#N)c1nc2ccccc2s1	1	-1	0	-16	3	2
COc1cc(NC(=O)Cn2c(=O)n(CC3CCCO3)c(=O)c3ccccc32)cc(OC)c1 (stereo not drawn)	10*	0	nt	nt	2	-1
Cc1ccc(/C=C2/SC(=S)N(CC(=O)Nc3ncc(Cc4ccc(C)cc4)s3)C2=O)cc1	11*	nt	-48	-10	3	-1
CC12CCC(C(=O)NCCCN3CCOCC3)(C(Br)C1=O)C2(C)C (stereo not drawn)	nt	-1	nt	nt	nt	nt
